In ChEMBL document CHEMBL1127687, “Benzoxazolamines and benzothiazolamines: potent, enantioselective inhibitors of leukotriene biosynthesis with a novel mechanism of action” (J Med Chem, 1994):
pIC50: −log10 of the molar value.

Species on record: Homo sapiens
Experiment: Inhibitory activity of Ca-ionophore-A23187-induced Leukotriene B4 (LTB4) release in human polymorphonuclear leukocytes
Assay type: functional
Conditions: not given
Method in brief: (§1)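 Human PMNs isolated from heparinized blood of healthy, medication-free donors (dextran sedimentation, Ficoll–Paque). DMSO stocks diluted into Ca/Mg-free Dulbecco's PBS. Cells (2.5 × 10^6/mL, PBS with Ca2+/Mg2+) preincubated with compound 15 min at 28 °C with shaking, then stimulated 10 min with A23187 (2.5 μM final). Stopped with EGTA (10 mM final), centrifuged, supernatant LTB4 measured by RIA.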

Row | Structure (SMILES) | pIC50 | Inhibition [%]
1 | CN1CCN(CC(Nc2nc3cc(Cl)ccc3o2)c2ccccc2)CC1 (configuration not stated) |  | 21
2 | Fc1ccc(CC(Nc2nc3cc(Cl)ccc3o2)c2ccccn2)cc1 (stereo in doubt; 59a) | 7.70 | 
3 | c1ccc(C(CC2CCCCC2)Nc2nc3ccccc3o2)cc1 (stereo in doubt; 26c) | 6.47 | 

Second part, led by results:

Row | pIC50 | Structure (SMILES) | Inhibition [%]
4 | 8.22 | c1ccc(C(CC2CCCCC2)Nc2nc3ccccc3o2)cc1 (stereo in doubt; 26b) | 
5 | 6.49 | Fc1ccc(CC(Nc2nc3cc(Cl)ccc3o2)c2ccccn2)cc1 (stereo in doubt; 59c) | 
6 | 8.10 | c1ccc(C(CC2CCCCC2)Nc2nc3ccccc3o2)cc1 (stereo in doubt; 26a) | 

Same assay, conditions: Homo sapiens

Row | Structure (SMILES) | pIC50
7 | CC(=O)C(Cc1ccccc1)Nc1nc2ccc(C(C)C)cc2o1 (configuration not stated) | 6.46
8 | Fc1ccc(CC(Nc2nc3cc(F)ccc3o2)c2ccccn2)cc1 (configuration not stated) | 7.68
9 | CCOC(=O)C(Cc1csc(C)n1)Nc1nc2cc(C(C)C)ccc2o1 (configuration not stated) | 7.80
10 | Fc1ccc(C(CC2CCCCC2)Nc2nc3ccccc3o2)cc1 (configuration not stated) | 6.77
11 | CCOC(=O)C(Cc1ccc(Cl)cc1)Nc1nc2ccccc2s1 (configuration not stated) | 6.70
12 | CCCOCC(Cc1ccc(F)cc1)Nc1nc2cc(C(C)C)ccc2o1 (configuration not stated) | 6.77
13 | CS(=O)(=O)Nc1ccc2oc(NC(CC3CCCCC3)c3ccccc3)nc2c1 (configuration not stated) | 6.80
14 | Cc1noc(C(Cc2ccc(F)cc2)Nc2nc3cc(C(C)C)ccc3o2)n1 (configuration not stated) | 6.36
15 | CCOC(=O)C(Cc1ccccc1)Nc1nc2ccc(CC)cc2s1 (configuration not stated) | 6.62
16 | CCOC(=O)[C@H](Cc1ccccc1)Nc1nc2ccccc2s1 | 6.64
17 | Cc1ccc2oc(NC(CC3CCCCC3)c3ccccn3)nc2c1 (configuration not stated) | 8.40
18 | CCOC(=O)c1ccc2oc(NC(Cc3ccc(F)cc3)c3ccccn3)nc2c1 (configuration not stated) | 7.57
19 | CCOCC(Cc1ccc(F)cc1)Nc1nc2cc(C(C)C)ccc2o1 (configuration not stated) | 7.39
20 | Clc1ccc2oc(NC(Cc3ccccc3)c3ccccc3)nc2c1 (configuration not stated) | 7.64
21 | CC(=O)Nc1ccc2oc(NC(CC3CCCCC3)c3ccccc3)nc2c1 (configuration not stated) | 7.11
22 | CNC(=O)C(CC1CCCCC1)Nc1nc2cc(C)ccc2o1 (configuration not stated) | 7.14
23 | CCOC(=O)c1ccc2oc(NC(CC3CCCCC3)c3ccccc3)nc2c1 (configuration not stated) | 7.35
24 | CCCCc1ccc2nc(NC(Cc3ccc(Cl)cc3)C(=O)OCC)sc2c1 (configuration not stated) | 6.74
25 | Fc1ccc(CC(Nc2nc3cc(C(F)(F)F)ccc3o2)c2ccccn2)cc1 (configuration not stated) | 8.10

Row | Structure (SMILES) | pIC50
26 | COc1ccc(C(CC2CCCCC2)Nc2nc3ccccc3o2)cc1 (configuration not stated) | 6.26
27 | CCOC(=O)[C@@H](Cc1ccccc1)Nc1nc2ccccc2o1 | 5.82
28 | COC(=O)[C@@H](CC1CCCCC1)Nc1nc2ccccc2o1 | 7.00
29 | Cc1ccc2oc(N[C@@H](CC3CCCCC3)c3ccccn3)nc2c1 [ONTAZOLAST] | 9.00
30 | CCOC(=O)C(Cc1ccc(F)cc1)Nc1nc2ccccc2s1 (configuration not stated) | 6.48
31 | c1ccc(CC(Nc2nc3ccccc3o2)c2ccccc2)cc1 (configuration not stated) | 7.29
32 | CCOC(=O)C(Cc1ccccc1)Nc1nc2ccc(C(C)C)cc2o1 (configuration not stated) | 6.66
33 | CCOC(=O)C(Cc1ccccc1)Nc1nc2cc(C(C)C)ccc2o1 (configuration not stated) | 9.30
34 | CCOC(=O)C(Cc1ccccc1)N(C)c1nc2ccccc2s1 (configuration not stated) | 6.00
35 | CN(C)S(=O)(=O)c1ccc2oc(NC(Cc3ccc(F)cc3)c3ccccn3)nc2c1 (configuration not stated) | 7.30
36 | CCOC(=O)C(Cc1ccccc1)Nc1nc2ccccc2s1 (configuration not stated) | 6.44
37 | O=C(O)c1ccc2oc(NC(CC3CCCCC3)c3ccccc3)nc2c1 (configuration not stated) | 6.82
38 | Fc1ccc(CC(Nc2nc3cc(F)c(F)cc3o2)c2ccccn2)cc1 (configuration not stated) | 7.52
39 | CC(C)c1ccc2oc(N[C@H](CN3CCCCC3)c3ccccc3)nc2c1 | 5.92
40 | CCOC(=O)C(CCc1ccccc1)Nc1nc2ccccc2s1 (configuration not stated) | 6.28
41 | CC(C)c1ccc2oc(NC(CC3CCCCC3)c3ccccc3)nc2c1 (configuration not stated) | 8.22
42 | Cc1ccc2oc(N[C@H](CC3CCCCC3)c3ccccn3)nc2c1 | 7.40
43 | CN(C)C(=O)c1ccc2oc(NC(CC3CCCCC3)c3ccccc3)nc2c1 (configuration not stated) | 6.77
44 | Cc1ccc2oc(NC(CC3CCCCC3)c3ccncc3)nc2c1 (configuration not stated) | 6.72

The next lines start with the values.

Row | pIC50 | Structure (SMILES)
45 | 7.92 | CCOC(=O)C(Cc1ccccc1)Nc1nc2cc(CC)ccc2s1 (configuration not stated)
46 | 7.77 | COCC(Cc1ccc(F)cc1)Nc1nc2cc(C(C)C)ccc2o1 (configuration not stated)
47 | 7.85 | COc1ccc(CC(Nc2nc3cc([N+](=O)[O-])ccc3o2)c2ccccn2)cc1 (configuration not stated)
48 | 7.10 | Clc1ccccc1C(CC1CCCCC1)Nc1nc2ccccc2o1 (configuration not stated)
49 | 8.30 | CC(C)c1ccc2oc(NC(Cc3cccc(Cl)c3)c3ccccn3)nc2c1 (configuration not stated)
50 | 7.32 | Clc1ccc2oc(NC(CN3CCSCC3)c3ccccc3)nc2c1 (configuration not stated)
51 | 7.89 | CSCC(Cc1ccccc1)Nc1nc2cc(C(C)C)ccc2o1 (configuration not stated)
52 | 6.48 | CCOC(=O)C(Cc1ccc(Cl)cc1)Nc1nc2ccc(C(C)C)cc2s1 (configuration not stated)
53 | 7.54 | Cc1nc(CC(Nc2nc3cc(C(C)C)ccc3o2)c2ccccn2)cs1 (configuration not stated)
54 | 7.92 | CC(C)c1ccc2oc(NC(Cc3ccc(F)cc3)c3ccccn3)nc2c1 (configuration not stated)
55 | 6.52 | Cc1cccc(C(CC2CCCCC2)Nc2nc3ccccc3o2)c1 (configuration not stated)
56 | 7.00 | CC(C)c1ccc2oc(N[C@@H](CN3CCCCC3)c3ccccc3)nc2c1
57 | 8.05 | COc1ccc2oc(NC(Cc3ccccc3)c3ccccc3)nc2c1 (configuration not stated)
58 | 6.82 | CCOC(=O)C(Cc1ccc(Br)cc1)Nc1nc2ccccc2s1 (configuration not stated)
59 | 6.82 | CCOC(=O)[C@H](Cc1ccccc1)Nc1nc2ccccc2o1
60 | 7.70 | Cc1ccc2oc(NC(CC3CCCCC3)c3cccnc3)nc2c1 (configuration not stated)
61 | 7.28 | CC(C)c1ccc2oc(NC(CN3CCOCC3)c3ccccc3)nc2c1 (configuration not stated)
62 | 8.30 | COC(=O)[C@H](CC1CCCCC1)Nc1nc2ccccc2o1
63 | 6.77 | c1ccc(CC(Nc2nc3ccccc3s2)c2ccccc2)cc1 (configuration not stated)
64 | 6.64 | CCOC(=O)C(Cc1ccc(Cl)cc1)Nc1nc2ccc(OC)cc2s1 (configuration not stated)
65 | 7.82 | N#Cc1ccc2oc(NC(CC3CCCCC3)c3ccccc3)nc2c1 (configuration not stated)
66 | 7.80 | O=[N+]([O-])c1ccc2oc(NC(Cc3ccc(F)cc3)c3ccccn3)nc2c1 (configuration not stated)
67 | 7.54 | CC(C)c1ccc2oc(NC(Cc3ccc(Cl)cc3)c3ccccn3)nc2c1 (configuration not stated)
68 | 7.96 | COc1ccc2oc(NC(Cc3ccc(F)cc3)c3ccccn3)nc2c1 (configuration not stated)

Species on record: Homo sapiens
Experiment: Inhibitory activity of Ca-ionophore-A23187-induced Leukotriene B4 (LTB4) release in human polymorphonuclear leukocytes at the dose of 1 micro M concentration
Assay type: functional
Conditions: not given
Method in brief: as §1

Row | Structure (SMILES) | Inhibition [%]
69 | CCOC(=O)C(Cc1c[nH]cn1)Nc1nc2cc(C(C)C)ccc2o1 (configuration not stated) | 26
70 | CCOC(=O)C(Cc1cncn1CC)Nc1nc2cc(C(C)C)ccc2o1 (configuration not stated) | 59

Species on record: Homo sapiens
Experiment: Inhibitory activity of Ca-ionophore-A23187-induced Leukotriene B4 (LTB4) release in human polymorphonuclear leukocytes at the dose of 3 micro M concentration
Assay type: functional
Conditions: not given
Method in brief: as §1

Row | Structure (SMILES) | Inhibition [%]
71 | O=C(O)C(Cc1ccccc1)Nc1nc2ccccc2s1 (configuration not stated) | -19
72 | CCOC(=O)C(Cc1ccccc1)Cc1nc2ccccc2s1 (configuration not stated) | 56
73 | O=[N+]([O-])c1ccc2oc(NC(Cc3ccc(O)cc3)c3ccccn3)nc2c1 (configuration not stated) | 27
74 | CCOC(=O)C(Nc1nc2ccccc2s1)c1ccccc1 (configuration not stated) | 61
75 | NC(=O)c1ccc2oc(NC(CC3CCCCC3)c3ccccc3)nc2c1 (configuration not stated) | 35
76 | O=S1(=O)CCN(CC(Nc2nc3cc(Cl)ccc3o2)c2ccccc2)CC1 (configuration not stated) | 46

Same assay, conditions: in the assay text read “0.3 micro M” for “3 micro M”

Row | Structure (SMILES) | Inhibition [%]
77 | OCc1ccc2oc(NC(CC3CCCCC3)c3ccccc3)nc2c1 (configuration not stated) | 41
